Source: the EternaBench riboswitch data

Test system: MS2 coat protein
Assay: apparent Kd, MS2 coat protein; higher = weaker binding; RNA-MaP array; FMN 200 µM where present
Procedure, shortened: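 Two titrations, one without ligand and one with constant ligand, were run with SNAP-549-labelled MS2 coat protein from 0.7 or 1.5 nM, doubling to 3 µM. The targets were designs transcribed by stalled E. coli RNA polymerase on Illumina sequencing-chip clusters, in 100 mM Tris-HCl pH 7.5, 80 mM KCl, 4 mM MgCl2, BSA, DTT, yeast tRNA and Tween-20. The apparent Kd is the median of filtered per-cluster binding-curve fits, with green signal normalised to red-channel RNA signal and control-cluster median Fmax.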

[1] = designed as: OFF switch for flavin mononucleotide, no ligand
[2] = ligand present: flavin mononucleotide, designed as: OFF switch for flavin mononucleotide
[3] = designed as: ON switch for flavin mononucleotide, no ligand
[4] = ligand present: flavin mononucleotide, designed as: ON switch for flavin mononucleotide

Row | Sequence | apparent Kd [1] [nM] | apparent Kd [2] [nM] | apparent Kd [3] [nM] | apparent Kd [4] [nM]
1 | UGUCGGAGCAGAGGAUAUACAUGAGGAUCACCCAUGUAAUAAAGUGAAGCCUGGAAACAGGCAAUGUAGAAGGCUGCUCCGACA | 29.9 | 249 |  | 
2 | UGUCGGAGCAGAGGAUAUAUACAUGAGGAUCACCCAUGUAAAUGAAUGAGCUGGAAACAGCAAGUAUAGAAGGCUGCUCCGACA |  | 16.5 |  | 
3 | UGUCGGAGCAGAGGAUAUUACAUGAGGAUCACCCAUGUAUGAACCAAUAGCAGGAAACAGCAAUGUAAGAAGGCUGCUCCGACA | 10.3 | 77.4 |  | 
4 | UGUCGGAGCAGAGGAUAUUACAUGAGGAUCACCCAUGUAUGAACCAAUAGCCGGAAACAGCAAUGUAAGAAGGCUGCUCCGACA | 4.64 | 6.88 |  | 
5 | UGUCGGAGCAGAGGAUAUUACAUGAGGAUCACCCAUGUAUGAACCAAUAGCGGGAAACAGCAAUGUAAGAAGGCUGCUCCGACA | 34.6 | 140 |  | 
6 | UGUCGGAGCAGAGGAUAUUACAUGAGGAUCACCCAUGUAUGAACCAAUAGCUGGAAACAGCAACGUAAGAAGGCUGCUCCGACA | 6.75 | 47.2 |  | 
7 | UGUCGGAGCAGAGGAUAUUACAUGAGGAUCACCCAUGUAUGAACCAAUAGCUGGAAACAGCAAUGUAAGAAGGCUGCUCCUACA | 12.5 | 147 |  | 
8 | UGUCGGAGCAGAGGAUAUUACAUGAGGAUCACCCAUGUAUGAACCAAUAGCUGGAAACAGCAGUGUAAGAAGGCUGCUCCGACA | 12.5 | 143 |  | 
9 | UGUCGGAGCAGAGGAUAUUACAUGAGGAUCACCCAUGUAUGAACCAAUAGCUGGAUACAGCAAUGUAAGAAGGCUGCUCCGACA | 9.16 | 89.2 |  | 
10 | UGUCGGAGCAGAGGAUAUUACAUGAGGAUCACCCAUGUAUGAAUCAAUAGCUGGAAACAGCAAUGUAAGAAGGCUGCUCCGACA | 7.86 | 26.6 |  | 
11 | UGUCGGAGCAGAGGAUAUUACAUGAGGAUCACCCAUGUGGAAAAACCAAGCUGGAAACAGCAAUGUAAGAAGGCUGCUCCGACA | 487 | 804 |  | 
12 | UGUCGGAGCUGAGGAUAUUACAUGAGGAUCACCCAUGUAUGAACCAAUAGCUGGAAACAGCAAUGUAAGAAGGCUGCUCCGACA | 5.65 | 34.1 |  | 
13 | UGUCUCAGAGGAUAUACAGGUGUAGAUCCUUUAGACCCUUGACAUGAGGAUCACCCAUGUAGAAGGCUGCAGAC | 69.4 | 26.4 |  | 
14 | UGUGCGUAUGUGAGGAUAUGCUGGUCCUUGGAUCGGCAGAAGGCACAUGAGGAUCACCCAUGUGGUGUCGUUCU | 389 | 24.8 |  | 
15 | UGUGCGUUGAUCUUAGAUCGGAGUACAUGAGGAUCACCCAUGUAGGAUAUUCAAAGACGCAGAUAGAAGAAGGACAUAGGUUUC | 7.85 | 11.6 |  | 
16 | UGUGCGUUGAUCUUCGAUCGGAGUACAUGAGGAUCACCCAUGUAGGAUAUUCAAAGACGCAGAUAGGAGAAGGACAUCGGAUUA | 9.63 | 8.83 |  | 
17 | UGUGCUAUGUAGAAGGCAGAUCUGAUUCAGAUCUGAGGAUAUACAUGAGGAUCACCCAUGUUAUGCACCAGCACGAGAGUGCAG | 9.17 | 24 |  | 
18 | UGUGGGUGAUCAGGAUAUCCGUAUACAUGAGGAUCACCCAUGUCCUUGCUCAGCCGGGUAAGUUUGGAGAAGGGAUCAUCAAAU |  |  | 357 | 32.1
19 | UGUGUGUGACAGGAUAUGCUGGUUGUGAGACGGGUAGAAGGGUCUACAUGAGGAUCACCCAUGUGGCCGGUUGG | 23.1 | 20.6 |  | 
20 | UGUGUGUGUGCAGGAUAUUUAAGAAGAACAUGAGGAUCACCCAUGUGAGGAUCACCCAUGUAAAAGGAGAAGGGCAGUGUGUGU | 754 | 728 |  | 
21 | UGUGUUAUCGGAGGAUAUCGAUAUCAAACAUGAGGAUCACCCAUGUUGAGGAUCACACAUGUCCACGAGAAGGCCGACGUAGUG |  |  | 7.12 | 7.23
22 | UGUUAUUAGACAGGAUAUUGAAUGUUAAGUAUUAACAUGAGGAUCACCCAUGUAUUUCAUUCGUACAAGAAGGGUCAUGUUCCU |  |  | 166 | 202
23 | UGUUGAUAGCAGAAGGACAUGAGGAUCACCCAUGUACGGAUACAAAUAUAUGUAGGAUAUGCUAUUGACUAAGAGUGAGCGUUC | 5.78 | 7.87 |  | 
